What all share (assay type): functional
The species named for test [1] is Homo sapiens. The test is described as follows: Sour character at a concentration of 251 ppm (mean value). Summed up: (§1)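 Trained human sensory panel (Swartz method) tasted dilute aqueous solutions of the compounds, which had to be ≥95 weight percent pure and free of mutagenicity and toxicity. Taste character is reported as the mean value with 2S_m limits. Data deviating excessively at the 95% confidence level were rejected by the t-value method.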

For test [2], the species on record is Homo sapiens. Put plainly: Other taste character at a concentration of 251 ppm (mean value). Summed up: as §1
The species named for test [3] is Homo sapiens. Put plainly: Sweet character at a concentration of 251 ppm (mean value). Summed up:
as §1

The species named for test [4] is Homo sapiens. The test is described as follows: Experimentally determined perceived intensity of compound at a concentration of 251 ppm (mean value). Summed up:
(§2)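 Trained human sensory panel of judges tasted aqueous solutions of the compound. Samples had to be ≥95 weight % pure (HPLC, proton titration, Karl Fischer), non-mutagenic in five Salmonella typhimurium strains with and without microsomal activation, and non-toxic in a single-oral-dose mouse test. Perceived intensity (Ip) was read from time–intensity curves at 4- or 6-s intervals and averaged. Outliers at the 95% level were rejected by t-value. Values reported as mean (2Sm).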

The species named for test [5] is Homo sapiens. Put plainly: Sweet / Bitter character at a concentration of 251 ppm (mean value); […].
The species named for test [6] is Homo sapiens. Put plainly: Intensity calculated on a molar basis relative to a 0.25 M sucrose solution at a concentration of 251 ppm (mean value). The method in brief:
(§3)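 Trained human judges tasted aqueous solutions of the test compound; compounds were first required to be ≥95 weight percent pure and free of mutagenicity (five Salmonella typhimurium strains, ± microsomal activation) and of single oral dose mouse toxicity. Molar intensity I_m = perceived intensity × (0.25 M sucrose / compound molar concentration). The mean is reported with 2S_m limits; outliers were rejected at 95% confidence by t-value.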

Test [7] is filed under the species Homo sapiens. The test is described as follows: Salty character at a concentration of 251 ppm (mean value). The method in brief:
as §1

Test [8] is filed under the species Homo sapiens. The test is described as follows: Intensity calculated on a weight basis relative to an 85500 ppm sucrose solution at a concentration of 251 ppm (mean value). Summed up:
(§4)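 Trained human panel tasted aqueous solutions of purity-checked (≥95 weight percent) compounds cleared for mutagenicity and mouse oral toxicity. Weight-basis intensity I_w = perceived intensity × (85500 ppm sucrose / compound concentration in ppm). The mean is reported with 2S_m limits; data deviating excessively at 95% confidence were rejected by the t-value method.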

The species entered for test [9] is Homo sapiens. The test is described as follows: Bitter character at a concentration of 251 ppm (mean value). Summed up:
(§5)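 Trained human panel tasted aqueous solutions. Each judge reported whether there was an aftertaste and its character (sweet, bitter or bitter-sweet). The value is the percentage of judgments reporting a bitter aftertaste.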

Test [10] is filed under the species Homo sapiens. The test is described as follows: Number of taste judgments per compound.
Test [11] is filed under the species Homo sapiens. The test is described as follows: Percentage of judgments reporting an aftertaste at a concentration of 251 ppm and character thereof. Summed up: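 Trained human sensory panel; compounds tasted in aqueous solution. Before panel work, compounds had to be ≥95 weight percent pure (HPLC, proton titration, Karl Fischer) and free of mutagenicity (five Salmonella typhimurium strains, ± microsomal activation) and single oral dose mouse toxicity. Value is the percentage of judgments reporting an aftertaste, with its character recorded as sweet, bitter or bitter-sweet.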

Test [12] is filed under the species Homo sapiens. The test is described as follows: Sour character at a concentration of 210 ppm (mean value).
For test [13], the species on record is Homo sapiens. Put plainly: Intensity calculated on a weight basis relative to an 85500 ppm sucrose solution at a concentration of 210 ppm (mean value). The method in brief: as §4
For test [14], the species on record is Homo sapiens. Put plainly: Salty character at a concentration of 210 ppm (mean value).
Test [15] is filed under the species Homo sapiens. Put plainly: Sweet character at a concentration of 210 ppm (mean value).
Test [16] is filed under the species Homo sapiens. The test is described as follows: Percentage of judgments reporting an aftertaste at a concentration of 210 ppm and character thereof. The method in brief:
(§6)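 Trained judges tasted aqueous solutions of the compounds, which had to be ≥95 weight percent pure and to have passed mutagenicity and single oral dose toxicity screening. The value is the percentage of panel judgments reporting an aftertaste. Where given, its character is recorded as sweet, bitter or bitter-sweet.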

The species entered for test [17] is Homo sapiens. Put plainly: Sweet / Bitter character at a concentration of 210 ppm (mean value); 0/100.
Test [18] is filed under the species Homo sapiens. The test is described as follows: Other taste character at a concentration of 210 ppm (mean value). Summed up:
(§7)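 Trained human panel tasted aqueous solutions of each compound. Aftertaste is scored as the percentage of judgments reporting one, with its character coded sweet (s), bitter (b) or bitter-sweet (bs).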

The species entered for test [19] is Homo sapiens. The test is described as follows: Experimentally determined perceived intensity of compound at a concentration of 210 ppm (mean value). The method in brief:
as §2

For test [20], the species on record is Homo sapiens. The test is described as follows: Bitter character at a concentration of 210 ppm (mean value). The method in brief:
as §5

Test [21] is filed under the species Homo sapiens. The test is described as follows: Intensity calculated on a molar basis relative to a 0.25 M sucrose solution at a concentration of 210 ppm (mean value). The method in brief:
as §3

For test [22], the species on record is Homo sapiens. The test is described as follows: Percentage of judgments reporting an aftertaste at a concentration of 250 ppm and character thereof. Summed up: as §6
Test [23] is filed under the species Homo sapiens. Put plainly: Salty character at a concentration of 250 ppm (mean value). Summed up:
as §1

For test [24], the species on record is Homo sapiens. Put plainly: Sweet character at a concentration of 250 ppm (mean value). Summed up:
as §1

Test [25] is filed under the species Homo sapiens. Put plainly: Experimentally determined perceived intensity of compound at a concentration of 250 ppm (mean value). Summed up: as §2
For test [26], the species on record is Homo sapiens. The test is described as follows: Sweet / Bitter character at a concentration of 250 ppm (mean value); 92/8.
For test [27], the species on record is Homo sapiens. Put plainly: Sour character at a concentration of 250 ppm (mean value). The method in brief:
as §1

The species named for test [28] is Homo sapiens. Put plainly: Bitter character at a concentration of 250 ppm (mean value). The method in brief: as §5
The species entered for test [29] is Homo sapiens. Put plainly: Other taste character at a concentration of 250 ppm (mean value). The method in brief: as §1
Test [30] is filed under the species Homo sapiens. The test is described as follows: Intensity calculated on a molar basis relative to a 0.25 M sucrose solution at a concentration of 250 ppm (mean value). Summed up:
as §3

Test [31] is filed under the species Homo sapiens. Put plainly: Intensity calculated on a weight basis relative to an 85500 ppm sucrose solution at a concentration of 250 ppm (mean value). The method in brief:
as §4

The species entered for test [32] is Homo sapiens. Put plainly: Other taste character at a concentration of 1001 ppm (mean value). The method in brief:
as §7

Test [33] is filed under the species Homo sapiens. Put plainly: Salty character at a concentration of 1001 ppm (mean value).
Test [34] is filed under the species Homo sapiens. The test is described as follows: Sour character at a concentration of 1001 ppm (mean value).
Test [35] is filed under the species Homo sapiens. Put plainly: Intensity calculated on a weight basis relative to an 85500 ppm sucrose solution at a concentration of 1001 ppm (mean value). The method in brief: as §4
The species entered for test [36] is Homo sapiens. The test is described as follows: Sweet / Bitter character at a concentration of 1001 ppm (mean value).
For test [37], the species on record is Homo sapiens. Put plainly: Intensity calculated on a molar basis relative to a 0.25 M sucrose solution at a concentration of 1001 ppm (mean value). Summed up:
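Panel-derived mean perceived intensity (Ip) converted to a molar basis by Im = Ip × (0.25 M / Y), where Y is the compound's molar concentration. Reference is a 0.25 M sucrose solution. Reported with limits of 2Sm.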

The species named for test [38] is Homo sapiens. The test is described as follows: Experimentally determined perceived intensity of compound at a concentration of 1001 ppm (mean value). The method in brief:
as §2

The species entered for test [39] is Homo sapiens. Put plainly: Bitter character at a concentration of 1001 ppm (mean value). Summed up:
as §5

For test [40], the species on record is Homo sapiens. The test is described as follows: Percentage of judgments reporting an aftertaste at a concentration of 1001 ppm and character thereof; Sweet. Summed up: as §6
The species named for test [41] is Homo sapiens. The test is described as follows: Sweet character at a concentration of 1001 ppm (mean value).

The values below come from ChEMBL document CHEMBL1121813, “Dihydrochalcone sweeteners. A study of the atypical temporal phenomena” (1981).

In the case of `COc1ccc(CCC(=O)c2c(O)cc(OCCCP(=O)([O-])O)cc2O)cc1O.[K+]`, the Taste character in the test listed under Homo sapiens [1] is listed as 0; in the test listed under Homo sapiens [2], 13; in the test listed under Homo sapiens [3], 80; in the test filed under Homo sapiens [5], 92; in the test listed under Homo sapiens [7] it was 0; in the test filed under Homo sapiens [9] it was 7. In addition, the IP in the test listed under Homo sapiens [4] was 0.83. The IM in the test filed under Homo sapiens [6] is 380. Moreover, in the test filed under Homo sapiens [8], the IW is recorded as 280. In addition, the Judgments in the test filed under Homo sapiens [10] turned out to be 12; in the test listed under Homo sapiens [11], 100.
For `COc1ccc(CC/C(=N\O)c2c(O)cc(OCC(=O)[O-])cc2O)cc1O.[Na+]`, the Taste character in the test filed under Homo sapiens [12] is listed as 26; in the test filed under Homo sapiens [14], 0; in the test filed under Homo sapiens [15], 0; in the test listed under Homo sapiens [17] it was 0; in the test listed under Homo sapiens [18], 0; in the test listed under Homo sapiens [20], 74. Also, in the test listed under Homo sapiens [13], the IW is 110. In addition, the Judgments in the test listed under Homo sapiens [16] was 0; in the test filed under Homo sapiens [10], 12. This molecule also had an IP in the test listed under Homo sapiens [19] of 0.2. Also, the IM in the test filed under Homo sapiens [21] is on record as 130.
For the molecule `COc1ccc(CCC(=O)c2c(O)cc(OCCC(O)C(=O)[O-])cc2O)cc1O.[Na+]` (centres undefined), the Judgments in the test filed under Homo sapiens [22] came to 100; in the test filed under Homo sapiens [10], 4. Further, the Taste character is 0 in the test listed under Homo sapiens [23]; 92 in the test listed under Homo sapiens [24]; 92 in the test listed under Homo sapiens [26]; 0 in the test filed under Homo sapiens [27]; 8 in the test listed under Homo sapiens [28]; 0 in the test listed under Homo sapiens [29]. Further, in the test listed under Homo sapiens [25], the IP was 1.28. In addition, in the test filed under Homo sapiens [30], the IM is given as 550. Besides, the IW in the test listed under Homo sapiens [31] is listed as 440.
Take `COc1ccc(CCc2noc3cc(OCC(=O)[O-])cc(O)c23)cc1O.[Na+]`: the Taste character in the test filed under Homo sapiens [32] was found to be 12; in the test filed under Homo sapiens [33], 0; in the test listed under Homo sapiens [34] it was 0; in the test listed under Homo sapiens [36], 75; in the test listed under Homo sapiens [39], 22; in the test listed under Homo sapiens [41], 66. Besides, the IW in the test listed under Homo sapiens [35] is 32. Besides, the IM in the test filed under Homo sapiens [37] is listed as 36. Also, the figures for the Judgments in the test filed under Homo sapiens [10] and in the test listed under Homo sapiens [40] were 12 and 100, respectively. In addition, in the test listed under Homo sapiens [38], the IP came to 0.38.
